The text below walks through data of ChEMBL document CHEMBL1125932 (1991).

Converted amounts (≈) assume the structure as drawn.

What all share (format): functional
Experiment [1] concerns HEL. The experiment in a line: Concentration required to inhibit CMV (Davis) induced cytopathogenicity in HEL cells by 50%. Particulars: Homo sapiens. For orientation: Protection from cytopathic effect is a common read-out in antiviral testing.
Experiment [2] concerns ESM. As to the kind of experiment: Concentration required to inhibit TK-HSV-1 (B2006) induced cytopathogenicity in ESM cells by 50%. Conditions: Homo sapiens. Put shortly: (§1)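 Embryonic skin-muscle (ESM) cell cultures were infected with 100 CCID50 of virus (1 CCID50 being the infective dose for 50% of cultures).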
The subject of experiment [3] is HEL. As to the kind of experiment: Concentration required to inhibit VZV (oka) induced cytopathogenicity in HEL cells by 50%. Conditions: Homo sapiens; read-out: MIC.
Experiment [4] concerns HEL. The experiment in a line: Concentration required to inhibit CMV (AD-169) induced cytopathogenicity in HEL cells by 50%. Conditions: Homo sapiens; read-out: MIC.
In experiment [5] the test system is HEL. As to the kind of experiment: Concentration required to inhibit TK-VZV (YSR) induced cytopathogenicity in HEL cells by 50%. Conditions: Homo sapiens.
For experiment [6], the system named is ESM. As to the kind of experiment: Concentration required to inhibit VV induced cytopathogenicity in ESM cells by 50%. Particulars: Homo sapiens. In outline: as §1
The test system of experiment [7] is ESM. The experiment in a line: Concentration required to inhibit HSV-1 (KOS) induced cytopathogenicity in ESM cells by 50%. Particulars: Homo sapiens; read-out: MIC. Put shortly:
as §1

The subject of experiment [8] is HEL. As to the kind of experiment: Concentration required to cause 50% reduction in HEL cell growth. Particulars: Homo sapiens; read-out: MIC.
Experiment [9] has as its system HEL. As to the kind of experiment: Concentration required to inhibit TK-VZV (07-1) induced cytopathogenicity in HEL cells by 50%. Conditions: Homo sapiens; read-out: MIC.
The test system of experiment [10] is HEL. As to the kind of experiment: Concentration required to inhibit VZV (YS) induced cytopathogenicity in HEL cells by 50%. Conditions: Homo sapiens; read-out: MIC.
Experiment [11] has as its system ESM. As to the kind of experiment: Concentration required to inhibit HSV-2(196) induced cytopathogenicity in ESM cells by 50%. Particulars: Homo sapiens; read-out: MIC. In outline:
as §1

For experiment [12], the system named is ESM. The experiment in a line: Concentration required to inhibit HSV-1 (McIntyre) induced cytopathogenicity in ESM cells by 50%. Conditions: Homo sapiens; read-out: MIC. In outline: as §1
For experiment [13], the system named is ESM. As to the kind of experiment: Concentration required to inhibit HSV-2(G) induced cytopathogenicity in ESM cells by 50%. Conditions: Homo sapiens; read-out: MIC. In outline: as §1
Experiment [14] has as its system ESM. The experiment in a line: Concentration required to cause 50% reduction in cellular DNA synthesis in ESM cells. Particulars: Homo sapiens; read-out: MIC. In outline:
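In ESM cells, cellular DNA synthesis was monitored by incorporation of [methyl-3H]dThd. The value is the concentration causing a 50% reduction in incorporation.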

Experiment [15] relates to ESM. The experiment in a line: Concentration required to inhibit HSV-2(lyons) induced cytopathogenicity in ESM cells by 50%. Particulars: Homo sapiens; read-out: MIC. Put shortly: as §1
Experiment [16] deals with ESM. The experiment in a line: Concentration required to inhibit HSV-1 (F) induced cytopathogenicity in ESM cells by 50%. Conditions: Homo sapiens; read-out: MIC. In outline: as §1
The subject of experiment [17] is ESM. The experiment in a line: Concentration required to inhibit TK-HSV-1 ([…]) induced cytopathogenicity in ESM cells by 50%. Particulars: Homo sapiens. Put shortly:
as §1

Experiment [18] concerns ESM. As to the kind of experiment: Concentration required to cause a microscopically detectable alteration of normal cell morphology in ESM cells. Particulars: Homo sapiens. Put shortly: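 ESM cells were examined under the microscope. The value is the minimum concentration causing a microscopically detectable change in normal cell morphology.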
Experiment [19] deals with ESM. As to the kind of experiment: Concentration required to inhibit VV induced cytopathogenicity in ESM cells by 50%. Conditions: Homo sapiens. In outline:
as §1

Experiment [20] relates to HEL. The experiment in a line: Concentration required to cause 50% reduction in HEL cell growth. Conditions: Homo sapiens.

As for `Cc1cn2c(O)c3ncn(COC(CO)CO)c3nc2n1`, the MIC was 5 µg/mL (≈ 17 µM) in [1]; 200 µg/mL (≈ 682 µM) in [2]; 50 µg/mL (≈ 170 µM) in [5]; above 400 µg/mL in experiment [6]; 20 µg/mL (≈ 68.2 µM) in experiment [17]; above 400 µg/mL in [18]. For the same molecule, the EC50 in experiment [3] was 4 µg/mL (≈ 13.6 µM); in [4], 4 µg/mL (≈ 13.6 µM); in experiment [9], 15 µg/mL (≈ 51.1 µM); in [10] it was 10 µg/mL (≈ 34.1 µM); in experiment [11], 0.07 µg/mL (≈ 0.239 µM); in experiment [13], 0.07 µg/mL (≈ 0.239 µM). In addition, the EC50 in experiment [16] was 0.07 µg/mL (≈ 0.239 µM). For the same molecule, the 50% inhibitory concentration against virus-induced cytopathogenicity (EC50) in experiment [7] worked out at 0.07 µg/mL. For the same molecule, in [8], the 50% cell growth inhibitory concentration (CC50) was above 200 µg/mL. Further, the EC50 for inhibiting virus-induced cytopathogenicity in experiment [12] was 0.07 µg/mL. Further, the IC50 (DNA synthesis inhibition) in experiment [14] was above 200 µg/mL. For the same molecule, the EC50 (50% inhibition of virus cytopathogenicity) in experiment [15] amounted to 0.07 µg/mL.
On to `Nc1nc2c(ncn2COCCO)c(=O)[nH]1` [ACYCLOVIR], for which the MIC in [1] was 15 µg/mL (≈ 66.6 µM); in experiment [2], 100 µg/mL (≈ 444 µM); in experiment [6], above 200 µg/mL; in experiment [17], 40 µg/mL (≈ 178 µM); in experiment [18], 400 µg/mL (≈ 1780 µM).
For `Nc1nc2c(ncn2COC(CO)CO)c(=O)[nH]1` [GANCICLOVIR] the same measures were 1 µg/mL (≈ 3.92 µM), 7 µg/mL (≈ 27.4 µM), 20 µg/mL (≈ 78.4 µM), 1 µg/mL (≈ 3.92 µM) and above 400 µg/mL.
Consider `OC[C@H]1OC(n2cnc3c(O)n4ccnc4nc32)[C@H](O)[C@@H]1O` (some centres not stated), for which the MIC in [1] is 400 µg/mL (≈ 1300 µM); in [2], above 400 µg/mL; in [5] it was above 400 µg/mL; in experiment [19] it was above 400 µg/mL; in [17], above 400 µg/mL; in [20], above 200 µg/mL. The same molecule had an MIC in experiment [18] above 400 µg/mL. Besides, the EC50 in [3] was above 400 µg/mL; in experiment [4], 400 µg/mL (≈ 1300 µM); in [9] it was above 400 µg/mL; in [10] it was above 400 µg/mL; in [11] it was above 400 µg/mL; in [13], above 400 µg/mL. Further, in [16], the EC50 was above 400 µg/mL. Besides, the 50% inhibitory concentration against virus-induced cytopathogenicity (EC50) in experiment [7] is above 400 µg/mL. Also, in experiment [12], the EC50 for inhibiting virus-induced cytopathogenicity was above 400 µg/mL. In addition, in experiment [14], the IC50 (DNA synthesis inhibition) came out at 150 µg/mL (≈ 488 µM). Besides, the EC50 (50% inhibition of virus cytopathogenicity) in experiment [15] was above 400 µg/mL.
`Cc1cn2c(O)c3ncn(COCCO)c3nc2n1`: the MIC in experiment [1], in [2], in [5], in [6], in [17] and in [18] was above 400 µg/mL each time. The EC50 amounted to 20 µg/mL (≈ 76 µM) in [3]; 200 µg/mL (≈ 760 µM) in experiment [4]; 400 µg/mL (≈ 1520 µM) in experiment [9]; 25 µg/mL (≈ 95 µM) in experiment [10]; 0.7 µg/mL (≈ 2.66 µM) in [11]; 2 µg/mL (≈ 7.6 µM) in experiment [13]. Also, the EC50 in [16] is 0.7 µg/mL (≈ 2.66 µM). Further, the 50% inhibitory concentration against virus-induced cytopathogenicity (EC50) in experiment [7] came out at 0.7 µg/mL. The 50% cell growth inhibitory concentration (CC50) in experiment [8] was above 200 µg/mL. Further, the EC50 for inhibiting virus-induced cytopathogenicity in experiment [12] was found to be 1 µg/mL. The IC50 (DNA synthesis inhibition) in experiment [14] is above 200 µg/mL. Moreover, the EC50 (50% inhibition of virus cytopathogenicity) in experiment [15] stood at 0.4 µg/mL.
For the molecule `OCC(CO)OCn1cnc2c(O)n3ccnc3nc21`, the MIC in experiment [1] is 200 µg/mL (≈ 716 µM); in experiment [2], above 400 µg/mL; in experiment [5], 300 µg/mL (≈ 1070 µM); in [6], above 400 µg/mL; in experiment [17], 150 µg/mL (≈ 537 µM); in experiment [18] it was above 400 µg/mL. The EC50 was 400 µg/mL (≈ 1430 µM) in [3]; 150 µg/mL (≈ 537 µM) in experiment [4]; 400 µg/mL (≈ 1430 µM) in experiment [9]; above 400 µg/mL in experiment [10]; 2 µg/mL (≈ 7.16 µM) in [11]; 2 µg/mL (≈ 7.16 µM) in [13]. The EC50 in experiment [16] worked out at 0.7 µg/mL (≈ 2.51 µM). In addition, the 50% inhibitory concentration against virus-induced cytopathogenicity (EC50) in experiment [7] was 0.7 µg/mL. For the same molecule, the 50% cell growth inhibitory concentration (CC50) in experiment [8] was above 200 µg/mL. Moreover, in experiment [12], the EC50 for inhibiting virus-induced cytopathogenicity came to 0.7 µg/mL. Besides, the IC50 (DNA synthesis inhibition) in experiment [14] is above 200 µg/mL. Moreover, the EC50 (50% inhibition of virus cytopathogenicity) in experiment [15] was 0.7 µg/mL.
